Source: PubChem BioAssay
Beta2AR agonist – agonists of human beta-2 adrenergic receptor inducing internalization; P07550; Am2.2-beta2AR cells, FAP receptor internalization, flow cytometry; response, % (no concentration beside the values); 0.43% of 340,000 active;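 active = response above a set limit, near 3 SD of response in nonfluorescent compounds, cut at about 42% in these data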
MC4R antag cAMP – human MC4R antagonism in cAMP assay; P32245; MC4R-expressing cells, MTII-stimulated cAMP, LANCE TR-FRET; inhibition, % at 6.5 µM; 0.48% of 360,000 active;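 active = inhibition above its plate's cutoff, the mean of tested wells on that plate plus 3 SD, cut at about 29% in these data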
Target sequence (P32245 whole entry, looked up): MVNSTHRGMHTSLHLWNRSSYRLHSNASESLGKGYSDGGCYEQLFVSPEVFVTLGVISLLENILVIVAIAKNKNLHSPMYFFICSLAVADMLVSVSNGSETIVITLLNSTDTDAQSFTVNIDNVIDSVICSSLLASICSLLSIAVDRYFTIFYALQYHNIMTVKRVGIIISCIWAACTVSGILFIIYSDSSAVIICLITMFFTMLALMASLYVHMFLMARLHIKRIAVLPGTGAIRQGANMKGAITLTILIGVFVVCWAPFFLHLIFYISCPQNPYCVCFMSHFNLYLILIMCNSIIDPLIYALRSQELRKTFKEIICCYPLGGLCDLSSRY
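Test system: U2OS cells stably expressing human melanocortin 4 receptor (MC4R); also added: Melanotan II challenge; compound: 6.5 µM single dose; timing: 30-min compound preincubation, 1-h Melanotan II challenge, 1-h detection, room temperature; signal: Eu-cAMP/anti-cAMP TR-FRET, emission 671 nm; repeats: one well per compound, no replicates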
TAAR1 agonist – agonists of human TAAR1 | AID 624467 | activation, % at 3 µM | CHO RD-HGA16 TAAR1, Fluo-8 calcium fluorescence; vehicle wells 0%, saturating PEA agonist 100% | 0.99% of 360,000 active | Q96RJ0;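 active = activation above the mean activation of all test compounds in the run plus 3 SD, cut at about 38% in these data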
Target sequence (Q96RJ0 whole entry, looked up): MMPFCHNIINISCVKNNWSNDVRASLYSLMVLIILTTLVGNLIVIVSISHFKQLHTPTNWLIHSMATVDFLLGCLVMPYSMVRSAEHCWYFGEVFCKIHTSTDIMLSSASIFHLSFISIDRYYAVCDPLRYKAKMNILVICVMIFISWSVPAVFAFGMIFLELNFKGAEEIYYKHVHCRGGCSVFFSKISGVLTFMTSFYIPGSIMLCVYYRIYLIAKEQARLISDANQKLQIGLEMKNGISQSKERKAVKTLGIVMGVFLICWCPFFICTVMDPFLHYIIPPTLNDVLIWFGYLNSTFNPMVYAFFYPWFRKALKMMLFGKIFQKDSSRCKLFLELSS
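System: CHO RD-HGA16 cells carrying human TAAR1 plus Gα16; Incubation: 17-24 h seeding, 75 min 37 °C dye, 30 min RT; Measured by: Fluo-8 fluorescence, 5 s baseline then 140 s kinetic read; Control set: DMSO and PEA EC100; Replication: single well for each compound.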
m5-HT2A agonist – activates the mouse 5-HT2A serotonin receptor; P35363; CHO-K1 mHTR2A beta-arrestin complementation, luminescence; percent of 30 µM serotonin response; activation, % at 7.6 µM; 0.66% of 360,000 active; AID 624169;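 active = activation above a run cutoff, the mean activation of all tested compounds plus 3 SD, cut at about 14% in these data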
MC4R barr agon – human MC4R agonism via beta-arrestin; P32245; activation, % at 8.9 µM; 0.98% of 360,000 active; U2OS MC4R beta-arrestin complementation, luminescence; percent of melanotan II response, DMSO zero;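 active = activation above a per-plate cutoff, the mean activation of sample wells on that plate plus 3 SD, cut at about 8% in these data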
TAAR1 antagonist – human TAAR1 antagonism. Q96RJ0. AID 624466. inhibition, % at 3 µM. 1.5% of 360,000 active. CHO RD-HGA16 TAAR1, Fluo-8 calcium fluorescence, antagonist;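 active = inhibition above a per-plate cutoff, the mean inhibition of test compounds on that plate plus 3 SD, cut at about 49% in these data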
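test system = CHO RD-HGA16 cells bearing hTAAR1 | replication = singlicate | controls = DMSO-only wells and EC80 β-PEA-stimulated wells | reagent = EC80 β-phenethylamine stimulus | read-out basis = percent inhibition of PEA-evoked calcium signal, max/basal emission ratio | schedule = seeding 17-24 h prior, 75-min 37 °C, 30-min RT dye loading | signal = kinetic Fluo-8 calcium fluorescence measurement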
MC4R barr conf – human MC4R beta-arrestin agonism confirmation. shares compounds with MC4R barr agon. U2OS MC4R beta-arrestin recruitment, luminescence; scaled DMSO 0%, Melanotan II 100%. activation, % at 8.9 µM. 31% of 2,400 active. AID 602192;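 active = mean activation across replicates above the hit cutoff set in the earlier primary screen, cut at about 8% in these data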
MOR-DOR barr ag – OPRM1-OPRD1 heterodimer agonism counter-screen | shares compounds with MC4R barr agon | 5.8% of 2,400 active | U2OS PathHunter beta-arrestin, beta-gal luminescence; percent of deltorphin B response, DMSO zero | activation, % at 9.2 µM;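 active = mean activation across replicates exceeds the hit threshold derived in the earlier primary screen, cut at about 18% in these data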
Numbers stand for hits; n = inactive; x = no result shown. Hits are enriched below; roughly 4.3% of the tested compounds scored in any of these assays.

SMILES	Beta2AR agonist	MC4R antag cAMP	TAAR1 agonist	m5-HT2A agonist	MC4R barr agon	TAAR1 antagonist	MC4R barr conf	MOR-DOR barr ag
Cc1ccc(NC(=O)C(=O)NCCOc2ccccc2Cl)cc1	n	n	n	n	11.5	n	9.8	n
Cc1nc(-c2ccccc2)[nH]c(=O)c1Oc1ccc(Cl)cc1Cl	n	n	n	n	n	n	x	x
Cc1ccc(C(=O)N2NC(c3ccc(F)cc3)C3C(=O)N(c4ccc(C)cc4)C(=O)C32)cc1 (centres undefined)	n	n	n	n	n	n	x	x
Nc1c(-c2ccccn2)cnn1-c1nc(-c2ccc(F)cc2)cs1	n	n	n	n	9.7	n	n	n
COc1cc2c(cc1NC(=O)Nc1cccc(C)c1)oc1ccccc12	n	n	n	n	11	n	n	n
Cc1cc(C)cc(NC(=O)CCc2nc3sc4c(c3c(=O)[nH]2)CCCC4)c1	n	n	n	n	13	n	n	n
COc1cc(NC(=O)c2ccc(C)cc2C)ccc1NC(=O)c1cc2ccccc2o1	n	n	n	n	12	n	16	n
c1ccc(-c2nnc(-c3c[nH]c4ccccc34)nc2-c2ccccc2)cc1	n	n	n	n	15	n	n	n
CSc1nsc2nc(=O)c(/C=C3\C(C)=Nc4ccc(C)cc43)c(N)n12	n	n	n	n	n	n	x	x
COc1cc(-c2nc(-c3ccccc3)c(-c3ccc(F)cc3)[nH]2)cc2c1OCO2	n	n	n	n	12	n	n	n
COc1ccc2[nH]c3c(c2c1)CCN1C(=O)C(CC(=O)NCc2ccco2)C[C@H](C(=O)N2CCOCC2)[C@@]31CCC1CCCC1 (some centres undefined)	n	n	n	n	n	n	x	x
Cc1ccc(C(=O)COC(=O)c2ccc3c(c2)C(=O)N(c2cccc4ncccc24)C3=O)cc1	n	n	n	n	n	n	x	x
COc1ccc(-c2nnn(CC(=O)N(Cc3ccc(F)cc3)C(C(=O)NC3CCCC3)c3ccc(F)cc3)n2)cc1 (centres undefined)	n	n	n	n	9.7	n	n	n
CN1CCC2(CC1)N=C(c1ccc(F)cc1)C(=S)N2C(=O)c1ccc(C(C)(C)C)cc1	n	n	n	n	11	n	n	n
COc1cc(-c2nnc3sc(-c4cccs4)nn23)cc(OC)c1OC	n	n	n	n	15	n	n	n
COc1ccccc1NC(=O)Cn1c(C)nc2c(sc(=S)n2Cc2ccco2)c1=O	n	n	n	n	n	n	x	x
O=[N+]([O-])c1ccc(N/N=C/c2ccccc2)c(F)c1	n	n	n	n	12	n	n	n
C#CCn1c(=NC(=O)c2cc(-c3cccs3)nc3ccccc23)sc2cc(S(N)(=O)=O)ccc21	n	n	n	n	20.1	n	10.3	n
Cc1cccc(Cn2cnc3c(nnn3Cc3ccc(F)cc3)c2=O)c1	n	n	n	n	n	n	x	x
O=[N+]([O-])c1ccc(OS(=O)(=O)Cc2ccccc2)cc1	n	n	n	n	n	n	x	x
Nc1ccccc1Nc1ccc([N+](=O)[O-])cc1[N+](=O)[O-]	n	n	n	n	n	n	x	x
Cc1ccc(CSCC(=O)N/N=C/c2ccc(OCC(=O)Nc3ccc(C)cc3)cc2)cc1	n	n	n	n	16	n	n	n
Cc1ccc2sc(N(CCCN(C)C)C(=O)c3ccc(Br)s3)nc2c1C	n	n	n	n	22	n	19	n
c1ccc(-c2cc(-c3nnc4n3N=C(c3ccc5ccccc5c3)CS4)[nH]n2)cc1	n	n	n	n	32	n	14	n
Cc1ccccc1CNc1ccc(C(CC(N)=O)NC(=O)c2ccc(Br)cc2)cc1[N+](=O)[O-] (centres undefined)	n	n	n	n	16	n	n	n
SMILES	Beta2AR agonist	MC4R antag cAMP	TAAR1 agonist	m5-HT2A agonist	MC4R barr agon	TAAR1 antagonist	MC4R barr conf	MOR-DOR barr ag
O=C(/C=C/c1ccccc1)N1CCN(c2cccc(Cl)n2)CC1	n	n	n	n	n	n	x	x
Cc1ccc(S(=O)(=O)NCCc2cc3ccc(C)c(C)c3[nH]c2=O)cc1	n	n	n	n	n	n	x	x
CC(=O)N1CCN(C(=O)c2ccco2)CC1	n	n	n	n	n	n	x	x
COc1ccccc1C(=O)NC(=S)Nc1ccc(NC(=O)c2ccco2)cc1	n	n	n	n	11	n	n	n
CS(=O)(=O)N(CC(=O)N1CCC(C(N)=O)CC1)Cc1ccc(Cl)c(Cl)c1	n	n	n	n	n	n	x	x
O=C(Cc1c(O)c2ccccc2oc1=O)c1ccc(F)cc1	n	n	n	n	11	n	n	n
COC(=O)[C@]12C[C@H](CC(=O)N3CCN(C(=O)c4ccco4)CC3)C(=O)N(Cc3ccccc3)C1=C[C@H](C1CCCC1)O[C@@H]2C	x	x	n	x	x	n	x	x
CC(=O)c1cccc(NC(=O)c2cc(-n3cnnc3)ccc2Cl)c1	n	n	n	n	n	n	x	x
CCOC(=O)Cn1cnc2c(cnn2-c2ccc(OC)cc2)c1=O	n	n	n	n	n	n	x	x
COCCCNC(=O)c1ccc(Cn2c(=O)c3ccccc3n(CC(=O)NCCc3ccc(OC)c(OC)c3)c2=O)cc1	n	n	n	n	n	n	x	x
COc1ccc(-c2nn(C)c(=O)c3ccccc23)cc1NC(=O)COc1ccc(C)cc1	n	n	n	n	21	n	n	n
COc1ccc(-c2nc(=S)c3ccc4ccccc4c3[nH]2)cc1	n	n	n	n	12	n	n	n
CC1(C(=O)NS(=O)(=O)c2ccc3c(c2)CCO3)CCN1C(=O)C1(c2ccc(Cl)cc2)CCC1 (centres undefined)	x	n	n	n	n	n	x	x
CC(=O)c1cccc(-c2cnc3c(NC=O)cc(-c4ccc(F)cc4)cn23)c1	x	n	n	n	14	n	15	n
Cc1ccc(NC(=O)c2ccc(-c3nn(C)c(=O)c4ccccc34)cc2)cc1	n	n	n	n	22	n	n	n
CCOc1ccc(C(=O)NC(=S)Nc2ccc(NC(=O)c3ccco3)c(C)c2)cc1[N+](=O)[O-]	n	n	n	n	10	n	n	n
Cc1ccc(S(=O)(=O)ON=C2CCN(S(=O)(=O)c3ccccc3)CC2)cc1	n	n	n	n	n	n	x	x
